Published values of several laboratories.
Cell line: HT-29

O=C1Nc2ccccc2/C1=N/NC(=O)c1cc2ccccc2[nH]1
IC50 (cell growth or viability): 19.7 µM

COc1ccc(C(=O)O[C@@H]2CN3Cc4c(cc5c(c4OC)OCO5)[C@@]24C=C[C@H](OC)C[C@@H]34)cc1
IC50 (cell growth or viability; WST-1): > 10 µM

O=c1[nH]c(=O)n([C@H]2C[C@H](O)[C@@H](CO)O2)cc1F
IC50 (cell growth or viability; SRB; 72 h): 0.056 µM

COc1c(C)c(OC)c2c(c1C)OC(c1ccccc1)CC2=O (stereo not drawn)
IC50 (cell growth or viability; SRB; 72 h): > 50 µM

CC(=O)c1ccc(N=Nc2c(C(=O)O)cc(O)c(O)c2O)cc1
IC50 (cell growth or viability; MTT): 14.6 µM

CCN(CC)CCNC(=O)c1c(C)[nH]c(/C=C2\C(=O)Nc3ccc(F)cc32)c1C
IC50 (cell growth or viability): 10.1 µM

C#Cc1cccc(Nc2ncnc3cc(OCCOC)c(OCCOC)cc23)c1
IC50 (cell growth or viability; MTT): 0.07 µM

CCCCCCCCCCCC(=O)Oc1c(C)c(O)c(C(=O)/C=C/c2ccccc2)c(OC)c1C
IC50 (cell growth or viability; SRB; 72 h): > 50 µM

CC(C)n1c(/C=C/C(O)CC(O)CC(=O)O)c(-c2ccc(F)cc2)c2ccccc21 (stereo not drawn)
IC50 (cell growth or viability; SRB; 72 h): 1.67 µg/mL

CC(C)C[C@H](NC(=O)[C@H](Cc1ccccc1)NC(=O)c1cnccn1)B(O)O
IC50 (cell growth or viability; ATP luminescence): 0.0098 µM

O=C(O)c1cc(O)c(O)c(O)c1
IC50 (cell growth or viability; MTT): 16.3 µM

O=c1cc(CO)occ1[O-].[Cl-].[W+4].c1cc[cH-]c1.c1cc[cH-]c1
IC50 (cell growth or viability; MTT): 200 µM

NCCC(=O)Nc1ccc(-n2nc(C(F)(F)F)cc2-c2ccc3c(c2)oc2ccccc23)cc1
IC50 (cell growth or viability; MTT; 24 h): 7.2 µg/mL

O=C1Nc2ccc(Cl)cc2/C1=N/NC(=O)c1cc2ccccc2[nH]1
IC50 (cell growth or viability): > 30 µM

F[B-](F)(F)F.[Fe+3].c1cc[cH-]c1.c1cc[cH-]c1
IC50 (cell growth or viability; MTT): 180 µM

CC(=O)c1ccc(/N=N/c2cc(/C=C/C(=O)O)ccc2O)cc1
IC50 (cell growth or viability; MTT): > 50 µM

COc1ccc2c(c1)/C(=N/NC(=O)c1cc3ccccc3[nH]1)C(=O)N2
IC50 (cell growth or viability): > 30 µM

CC[C@H](C)C(=O)O[C@H]1C[C@@H](C)C=C2C=C[C@H](C)[C@H](CC[C@@H]3C[C@@H](O)CC(=O)O3)[C@H]21
IC50 (cell growth or viability; SRB; 72 h): 7.26 µg/mL

C#C[C@@]1(O)[C@@H](COP(=O)(O)OC[C@H]2O[C@@H](n3cc(F)c(=O)[nH]c3=O)C[C@@H]2O)O[C@@H](n2ccc(N)nc2=O)[C@@H]1O
IC50 (cell growth or viability; SRB; 72 h): 0.0054 µM

Cc1nc(Nc2ncc(C(=O)Nc3c(C)cccc3Cl)s2)cc(N2CCN(CCO)CC2)n1
IC50 (IL-8 release; 24 h): > 2.05 µM

COc1ccc(C(=O)O[C@@H]2CN3Cc4c(cc5c(c4OC)OCO5)[C@@]24C=C[C@H](OC)C[C@@H]34)cc1OC
IC50 (cell growth or viability; WST-1): > 10 µM

CC(=O)O[C@H]1C(=O)[C@@]2(C)[C@H]([C@H](OC(=O)c3ccccc3)[C@]3(O)C[C@H](OC(=O)[C@H](O)[C@@H](NC(=O)c4ccccc4)c4ccccc4)C(C)=C1C3(C)C)[C@]1(OC(C)=O)CO[C@@H]1C[C@@H]2O
IC50 (cell growth or viability; fluorescence; 72 h): 0.0035 µM

CN1C(=O)/C(=N\NC(=O)c2cc3ccccc3[nH]2)c2ccccc21
IC50 (cell growth or viability): 12.9 µM

NCC(=O)Nc1ccc(-n2nc(C(F)(F)F)cc2-c2ccc3c(c2)Nc2ccccc2S3)cc1
IC50 (cell growth or viability; MTT; 24 h): 6.2 µg/mL

CC(=O)O[C@H]1C(=O)[C@@]2(C)[C@H]([C@H](OC(=O)c3ccccc3)[C@]3(O)C[C@H](OC(=O)[C@H](O)[C@@H](NC(=O)c4ccccc4)c4ccccc4)C(C)=C1C3(C)C)[C@]1(OC(C)=O)CO[C@@H]1C[C@@H]2O
IC50 (cell growth or viability): 0.0006 µM

COc1ccc(-c2cc3nccn3c(Nc3ncccc3C(N)=O)n2)cc1OC
IC50 (IL-8 release; 24 h): > 2.56 µM

O=C1Nc2ccc(Br)cc2/C1=N/NC(=O)c1cc2ccccc2[nH]1
IC50 (cell growth or viability): 21.9 µM
